According to ChEMBL document CHEMBL1671655, “Anidulafungin is fungicidal and exerts a variety of postantifungal effects against Candida albicans, C. glabrata, C. parapsilosis, and C. krusei isolates” (2009):
Activity calls are given as the source filed them. The rule behind the calls is not given here. Starred links: 1 amine or outer side, 2 acyl side, 3 side chain; linkers in the order of their positions; H or OH if unused. Positions of bridges follow the written chain, without caps; N, C: chain ends. Non-standard residues stand in square brackets, D forms with d. Residues, ends and D or L forms follow the SMILES beside them. *: point of attachment. pTerphenylCO(4''-OnC5H11) = CCCCCOc1ccc(-c2ccc(-c3ccc(C(=O)*)cc3)cc2)cc1; Orn(4R-OH,5R-OH) = O=C([C@H](C[C@@H](O)[C@@H](O)N[*:3])N[*:1])[*:2]; hTyr(3S-OH,4S-OH) = N[C@H](C(=O)O)[C@H](O)[C@@H](O)c1ccc(O)cc1; Pro(3S-OH,4S-Me) = C[C@H]1CN[C@H](C(=O)O)[C@H]1O; Hyp = O=C(O)[C@@H]1C[C@@H](O)CN1

Experiments:
[1] = test system: Candida albicans; experiment: Increase in susceptibility to SDS in Candida albicans isolate 1 assessed as cell wall damage at MIC after 1 hr relative to control; assay type: functional, organism-based
Outline: (§1)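 Cells recovered 8 h after a 1-h drug exposure were grown in YPD with 1% glucose to exponential phase and adjusted to OD599 0.1. Undiluted culture and 10-fold serial dilutions were spotted onto YPD plates containing SDS (0.01 to 0.04%), then incubated 72 h at 30°C. Growth compared with unexposed control cells; triplicate.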

[2] = test system: Nakaseomyces glabratus; experiment: Increase in susceptibility to SDS in Candida glabrata isolate 1 assessed as cell wall damage at MIC after 1 hr relative to control; assay type: functional, organism-based; outline: as §1
[3] = test system: Candida albicans; experiment: Increase in susceptibility to calcofluor white in Candida albicans ATCC 90028 assessed as cell wall damage at MIC after 1 hr relative to control; assay type: functional, organism-based
Outline: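 Cells recovered 8 h after a 1-h drug exposure were grown to exponential phase in YPD with 1% glucose and adjusted to OD599 0.1. Undiluted and 10-fold serially diluted cultures were spotted onto YPD plates containing calcofluor white, then incubated at 30°C for 72 h. Growth compared with no-drug control cells; triplicate.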

[4] = test system: Nakaseomyces glabratus; experiment: Fungicidal activity against Candida glabrata isolate 2 assessed as log reduction in bacterial count at 4 times MIC after 48 hrs by time-kill analysis; assay type: functional; settings: isolate 2, 48 h
Outline: (§2)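 Isolates subcultured twice on SDA, suspended to 0.5 McFarland, giving ~1 x 10^5 to 5 x 10^5 CFU/ml in MOPS-buffered RPMI 1640 (pH 7.0) with or without drug at multiples of MIC (MIC by CLSI M27-A3). Tubes shaken at 35°C with continuous drug. Sampled at 0–48 h, diluted 10-fold and plated on SDA; CFU counted after 48 h at 35°C. Run twice per isolate; means.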

[5] = test system: Candida albicans; experiment: Inhibition of Candida albicans isolate 1 adherence to human buccal epithelial cells at 4 times MIC after 1 hr by adherence assay relative to control; assay type: functional, Epithelial cell
Outline: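 Candida collected 8 h after a 1-h 4x MIC pulse and washout were grown on SDA for 24 h at 35°C. Buccal epithelial cells were pooled from three donors and washed in PBS. Cells (1 x 10^5/ml) were mixed 1:1 by volume with Candida (1 x 10^6/ml) and shaken 1 h at 37°C. Mixtures were filtered, washed, and Gram-stained, and Candida were counted per 100 epithelial cells. Run in duplicate on ≥2 occasions; Student's t test against unexposed controls.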

[6] = test system: Candida parapsilosis; experiment: Increase in susceptibility to SDS in Candida parapsilosis isolate A assessed as cell wall damage at 4 times MIC after 1 hr relative to control; assay type: functional, organism-based; outline: as §1
[7] = test system: Candida parapsilosis; experiment: Fungicidal activity against Candida parapsilosis isolate S assessed as log reduction in bacterial count at MIC after 48 hrs by time-kill analysis; assay type: functional; settings: Lodderomyces parapsilosis
Outline: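 Isolates subcultured twice on SDA, then suspended to 0.5 McFarland and diluted into RPMI 1640 (MOPS, pH 7.0) with or without anidulafungin, giving about 1 x 10^5 to 5 x 10^5 CFU/ml. Tubes were shaken at 35°C. Samples were taken at 0, 2, 4, 8, 12, 24 and 48 h, serially diluted 10-fold, plated on SDA, and CFU counted after 48 h at 35°C. Each isolate was run twice; mean values.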

[8] = test system: Candida albicans; experiment: Antifungal activity against Candida albicans assessed as time period for bacterial regrowth inhibition after 1 hr drug exposure; assay type: functional
[9] = test system: Candida parapsilosis; experiment: Increase in susceptibility to SDS in Candida parapsilosis isolate 1 assessed as cell wall damage at 4 times MIC after 1 hr relative to control; assay type: functional, organism-based; outline: as §1
[10] = test system: Nakaseomyces glabratus; experiment: Antifungal activity against Candida glabrata isolate 3 assessed as time period for bacterial growth inhibition at 16 times MIC after 1 hr drug exposure; assay type: functional
Outline: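 Inoculum of about 1 x 10^5 to 5 x 10^5 CFU/ml in MOPS-buffered RPMI (pH 7.0), shaken at 35°C and exposed to drug for 1 h. Cells then washed and centrifuged three times and resuspended in drug-free warm RPMI. Samples plated on SDA at 0, 2, 4, 8, 12, 24 and 48 h, with CFU counted after 48 h at 35°C. Run twice per isolate; values are means.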

[11] = test system: Nakaseomyces glabratus; experiment: Fungicidal activity against Candida glabrata isolate 1 assessed as log reduction in bacterial count at 4 times MIC after 48 hrs by time-kill analysis; assay type: functional; settings: isolate 1, 48 h; outline: as §2

CCCCCOc1ccc(-c2ccc(-c3ccc(C(=O)N[C@H]4C[C@@H](O)[C@@H](O)NC(=O)[C@@H]5[C@@H](O)[C@@H](C)CN5C(=O)[C@H]([C@@H](C)O)NC(=O)[C@H]([C@H](O)[C@@H](O)c5ccc(O)cc5)NC(=O)[C@@H]5C[C@@H](O)CN5C(=O)[C@H]([C@@H](C)O)NC4=O)cc3)cc2)cc1 [ANIDULAFUNGIN] ({pTerphenylCO(4''-OnC5H11)}-[Orn(4R-OH,5R-OH)]T[Hyp][hTyr(3S-OH,4S-OH)]T[Pro(3S-OH,4S-Me)]; lactam 1-C) was tested, and the Activity [1] was “Active”, the Activity [2] was “Active” and the Activity [3] was “Active”. For the same compound, the log reduction [4] was 1.87 log CFU/ml, the “inhibition (INH)” value [5] was 58% and the Activity [6] was “Active”. The log reduction [7] was 1.32 log CFU/ml, the Time [8] was “>=12 hr” and the Activity [9] was “Active”. The Time [10] was 8 h and the log reduction [11] was 2.77 log CFU/ml.
